Measurements taken from ChEMBL document CHEMBL4340558, “Synthesis, biological evaluation, and molecular docking study of sulfonate derivatives as nucleotide pyrophosphatase/phosphodiesterase (NPP) inhibitors” (Bioorg Med Chem, 2019).

Experiments:
[1] = molecular target: T1, Ectonucleotide pyrophosphatase/phosphodiesterase family member 3 (Homo sapiens) (UniProt O14638); experiment: Inhibition of human NPP3 expressed in African green monkey COS7 cell membranes pre-incubated for 10 mins before pNP-TMP substrate addition and further incubated for 15 mins by colorimetric method relative to untreated control; design: concentration or dose not given beside the values
T1 sequence (whole entry): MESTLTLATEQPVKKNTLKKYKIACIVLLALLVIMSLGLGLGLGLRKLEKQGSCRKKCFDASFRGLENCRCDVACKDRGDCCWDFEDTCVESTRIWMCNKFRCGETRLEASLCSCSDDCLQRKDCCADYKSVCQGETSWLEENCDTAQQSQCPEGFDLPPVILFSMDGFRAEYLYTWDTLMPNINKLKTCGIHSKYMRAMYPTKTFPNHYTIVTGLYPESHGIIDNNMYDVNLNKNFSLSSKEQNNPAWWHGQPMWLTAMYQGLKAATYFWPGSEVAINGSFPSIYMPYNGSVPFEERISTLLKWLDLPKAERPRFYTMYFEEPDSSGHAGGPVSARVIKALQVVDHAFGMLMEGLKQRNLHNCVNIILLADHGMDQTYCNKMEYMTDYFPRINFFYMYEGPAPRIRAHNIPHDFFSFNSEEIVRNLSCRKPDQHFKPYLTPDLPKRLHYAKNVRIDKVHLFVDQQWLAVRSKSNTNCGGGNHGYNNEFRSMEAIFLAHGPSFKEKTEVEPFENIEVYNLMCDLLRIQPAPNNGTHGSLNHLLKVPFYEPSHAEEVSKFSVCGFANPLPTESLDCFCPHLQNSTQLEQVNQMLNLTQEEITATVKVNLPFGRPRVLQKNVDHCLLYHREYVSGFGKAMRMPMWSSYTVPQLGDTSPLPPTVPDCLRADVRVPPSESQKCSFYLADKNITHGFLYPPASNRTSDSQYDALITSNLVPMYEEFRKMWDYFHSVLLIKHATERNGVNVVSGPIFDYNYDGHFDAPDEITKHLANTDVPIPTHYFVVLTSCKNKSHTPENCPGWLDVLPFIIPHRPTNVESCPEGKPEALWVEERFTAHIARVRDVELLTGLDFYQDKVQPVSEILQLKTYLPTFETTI
In short: (§1)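 Single-point screen at 100 µM test compound, added from a 1 mM stock in 10% DMSO. Buffer was 50 mM Tris-HCl, 5 mM MgCl2, 0.1 mM ZnCl2, pH 9.5, at 37 °C. pNP-TMP substrate was 400 µM for NPP1, 500 µM for NPP2, 600 µM for NPP3. Absorbance at 405 nm was read before and after substrate addition. Percent inhibition was determined in triplicate.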

[2] = molecular target: T2, Ectonucleotide pyrophosphatase/phosphodiesterase family member 1 (Homo sapiens) (UniProt P22413); experiment: Inhibition of human NPP1 expressed in African green monkey COS7 cell membranes pre-incubated for 10 mins before pNP-TMP substrate addition and further incubated for 15 mins by colorimetric method relative to untreated control; design: concentration or dose not given beside the values; in short: as §1
T2 sequence (whole entry): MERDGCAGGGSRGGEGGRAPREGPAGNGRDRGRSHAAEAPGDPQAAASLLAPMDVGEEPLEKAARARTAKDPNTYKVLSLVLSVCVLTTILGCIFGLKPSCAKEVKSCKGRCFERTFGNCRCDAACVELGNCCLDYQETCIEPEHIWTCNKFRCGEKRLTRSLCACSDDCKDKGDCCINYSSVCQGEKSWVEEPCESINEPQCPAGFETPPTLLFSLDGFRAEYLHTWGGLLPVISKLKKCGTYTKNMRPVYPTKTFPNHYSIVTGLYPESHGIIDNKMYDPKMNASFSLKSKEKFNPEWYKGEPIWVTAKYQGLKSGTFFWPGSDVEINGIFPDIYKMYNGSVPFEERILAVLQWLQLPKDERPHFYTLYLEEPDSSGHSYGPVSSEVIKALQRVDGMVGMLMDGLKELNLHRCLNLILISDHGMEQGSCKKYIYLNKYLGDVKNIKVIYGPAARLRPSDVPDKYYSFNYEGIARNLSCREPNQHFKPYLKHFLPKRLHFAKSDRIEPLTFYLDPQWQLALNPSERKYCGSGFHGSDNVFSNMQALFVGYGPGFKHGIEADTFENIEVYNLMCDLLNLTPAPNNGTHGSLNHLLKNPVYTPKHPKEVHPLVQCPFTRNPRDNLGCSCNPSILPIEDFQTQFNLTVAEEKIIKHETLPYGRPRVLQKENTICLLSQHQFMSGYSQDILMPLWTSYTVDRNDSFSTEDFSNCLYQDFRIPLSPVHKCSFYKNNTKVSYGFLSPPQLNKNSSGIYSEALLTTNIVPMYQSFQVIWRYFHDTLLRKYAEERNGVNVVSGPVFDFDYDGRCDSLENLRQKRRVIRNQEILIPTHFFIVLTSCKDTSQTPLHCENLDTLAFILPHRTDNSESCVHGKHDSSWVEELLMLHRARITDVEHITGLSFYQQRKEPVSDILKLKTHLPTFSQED

Autotaxin [3] = molecular target: T3, Autotaxin (Homo sapiens, UniProt Q13822); experiment: Inhibition of human NPP2 expressed in African green monkey COS7 cell membranes pre-incubated for 5 mins before pNP-TMP substrate addition and further incubated for 35 mins by colorimetric method
In short: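 Colorimetric assay in 50 mM Tris-HCl, 5 mM MgCl2, 0.1 mM ZnCl2, pH 9.5, at 37 °C. Enzyme amounts: NPP1 35 ng, NPP2 338 ng, NPP3 37 ng. Pre-read at 405 nm was taken, then pNP-TMP was added: 400 µM for NPP1, 500 µM for NPP2, 600 µM for NPP3. A second 405 nm read followed. Runs were in triplicate. IC50 came from serial dilutions by non-linear curve fitting.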

[4] = molecular target: T4, Ectonucleotide pyrophosphatase/phosphodiesterase family member 3 (Homo sapiens, UniProt O14638); experiment: Inhibition of human NPP3 expressed in African green monkey COS7 cell membranes pre-incubated for 10 mins before pNP-TMP substrate addition and further incubated for 15 mins by colorimetric method
T4 sequence (O14638 whole entry): T1 sequence (whole entry)

[5] = molecular target: T5, Ectonucleotide pyrophosphatase/phosphodiesterase family member 1 (Homo sapiens, UniProt P22413); experiment: Inhibition of human NPP1 expressed in African green monkey COS7 cell membranes pre-incubated for 10 mins before pNP-TMP substrate addition and further incubated for 15 mins by colorimetric method
T5 sequence (P22413 whole entry): T2 sequence (whole entry)

Autotaxin [6] = molecular target: T3, Autotaxin; experiment: Inhibition of human NPP2 expressed in African green monkey COS7 cell membranes pre-incubated for 5 mins before pNP-TMP substrate addition and further incubated for 35 mins by colorimetric method relative to untreated control; design: concentration or dose not given beside the values; in short: as §1
[7] = molecular target: T1, Ectonucleotide pyrophosphatase/phosphodiesterase family member 3 (Homo sapiens); experiment: Potency index, ratio of IC50 for suramin to IC50 for test compound for inhibition of human NPP3 expressed in African green monkey COS7 cell membranes pre-incubated for 10 mins before pNP-TMP substrate addition and further incubated for 15 mins by colorimetric method

| SMILES | inhibition [1] [%] | inhibition [2] [%] | IC50 (Autotaxin [3]) [nM] | IC50 [4] [nM] | IC50 [5] [nM] | inhibition (Autotaxin [6]) [%] | Ratio IC50 [7] |
| --- | --- | --- | --- | --- | --- | --- | --- |
| Cc1ccc(S(=O)(=O)Oc2ccc(NC(=O)C3CCCCCCC3)cc2)cc1 | 35 | 43 | 80300 | – | – | – | – |
| Cc1ccc(S(=O)(=O)Oc2ccc(NC(=O)c3ccc(Cl)cc3)cc2)cc1 | – | – | 7690 | 1620 | 1440 | – | – |
| Cc1ccc(S(=O)(=O)Oc2ccc(NC(=O)C3CCCCCC3)cc2)cc1 | – | – | – | 255 | 422 | 24 | – |
| O=C(Nc1ccc(OS(=O)(=O)c2ccc(C(F)(F)F)cc2)cc1)C1CCCCC1 | – | – | 1600 | 1790 | 387 | – | – |
| O=C(Nc1ccc(OS(=O)(=O)c2ccc(C(F)(F)F)cc2)cc1)C1CCCC1 | – | – | 659 | 3960 | 1130 | – | – |
| CC(C)c1cc(C(C)C)c(S(=O)(=O)Oc2ccc(NC(=O)c3ccc(Cl)cc3)cc2)c(C(C)C)c1 | – | – | – | 1200 | 975 | 24 | – |
| O=C(Nc1ccc(OS(=O)(=O)c2ccccc2)cc1)C1CCCC1 | – | – | – | 1720 | 46700 | 38 | – |
| O=C(Nc1ccc(OS(=O)(=O)c2ccccc2)cc1)c1ccc(Cl)cc1 | – | – | > 100000 | 2770 | 9610 | – | – |
| CS(=O)(=O)Oc1ccc(NC(=O)C2CCCCC2)cc1 | – | – | – | 1350 | 1920 | 33 | – |
| CCS(=O)(=O)Oc1ccc(NC(=O)C2CCCCC2)cc1 | – | – | 1820 | 369 | 1630 | – | – |
| O=C(Nc1ccc(OS(=O)(=O)c2ccc(F)cc2)cc1)c1ccc2ccccc2c1 | – | – | – | 13500 | 1490 | 33 | – |
| O=C(Nc1ccc(OS(=O)(=O)c2ccc(C(F)(F)F)cc2)cc1)c1ccc2ccccc2c1 | – | – | – | 5430 | 1120 | 22 | – |
| CC(C)c1cc(C(C)C)c(S(=O)(=O)Oc2ccc(NC(=O)C3CCCCCC3)cc2)c(C(C)C)c1 | 37 | 29 | – | – | – | 23 | – |
| CC(C)c1cc(C(C)C)c(S(=O)(=O)Oc2ccc(NC(=O)C3CCCCCCC3)cc2)c(C(C)C)c1 | 30 | 30 | – | – | – | 46 | – |
| O=C(Nc1ccc(OS(=O)(=O)c2ccc(F)cc2)cc1)C1CCCCCC1 | – | 39.3 | 4940 | 2270 | – | – | – |
| O=C(Nc1ccc(OS(=O)(=O)c2ccc(F)cc2)cc1)C1CCCC1 | – | – | 1470 | 1010 | 5760 | – | – |
| O=C(Nc1ccc(OS(=O)(=O)c2ccc(F)cc2)cc1)c1ccc(Cl)cc1 | 46 | – | 19900 | – | 2900 | – | – |
| CC(C)(C)c1ccc(S(=O)(=O)Oc2ccc(NC(=O)C3CCCCC3)cc2)cc1 | – | – | – | 807 | 2550 | 39 | – |
| O=C(Nc1ccc(OS(=O)(=O)c2ccccc2)cc1)c1ccc2ccccc2c1 | – | – | 28000 | 20500 | 9300 | – | – |

| SMILES | inhibition [1] [%] | inhibition [2] [%] | IC50 (Autotaxin [3]) [nM] | IC50 [4] [nM] | IC50 [5] [nM] | inhibition (Autotaxin [6]) [%] | Ratio IC50 [7] |
| --- | --- | --- | --- | --- | --- | --- | --- |
| O=C(Nc1ccc(OS(=O)(=O)c2cccc3cccnc23)cc1)c1ccc2ccccc2c1 | 42 | 37 | 2460 | – | – | – | – |
| CC(C)c1cc(C(C)C)c(S(=O)(=O)Oc2ccc(NC(=O)c3ccc4ccccc4c3)cc2)c(C(C)C)c1 | – | – | – | 2890 | 3430 | 42 | – |
| O=C(Nc1ccc(OS(=O)(=O)c2ccc(F)cc2)cc1)C1CCCCC1 | – | – | – | 254 | 564 | 37 | – |
| CCCS(=O)(=O)Oc1ccc(NC(=O)C2CCCCC2)cc1 | – | – | 26200 | 2410 | 3460 | – | – |
| CC(C)(C)c1ccc(S(=O)(=O)Oc2ccc(NC(=O)c3ccc(Cl)cc3)cc2)cc1 | – | – | – | 1520 | 1800 | 31 | – |
| CC(C)(C)c1ccc(S(=O)(=O)Oc2ccc(NC(=O)C3CCCCCCC3)cc2)cc1 | 46 | 40 | – | – | – | 49 | – |
| O=C(Nc1ccc(OS(=O)(=O)c2ccc(C(F)(F)F)cc2)cc1)c1ccc(Cl)cc1 | – | – | 1070 | 3420 | 21600 | – | – |
| Cc1ccc(S(=O)(=O)Oc2ccc(NC(=O)C3CCCC3)cc2)cc1 | – | – | 13600 | 856 | 8140 | – | – |
| CC(C)(C)c1ccc(S(=O)(=O)Oc2ccc(NC(=O)C3CCCC3)cc2)cc1 | – | – | – | 2680 | 1650 | 42 | – |
| O=C(Nc1ccc(OS(=O)(=O)c2ccccc2)cc1)C1CCCCC1 | – | – | 23800 | 1080 | 11800 | – | – |
| O=C(Nc1ccc(OS(=O)(=O)c2ccccc2)cc1)C1CCCCCC1 | – | – | – | 6600 | 13800 | 28 | – |
| O=C(Nc1ccc(OS(=O)(=O)c2ccccc2)cc1)C1CCCCCCC1 | 47 | 45 | 65400 | – | – | – | – |
| Cc1ccc(S(=O)(=O)Oc2ccc(NC(=O)C3CCCCC3)cc2)cc1 | 39 | 43 | – | – | – | 27 | – |
| O=C(Nc1ccc(OS(=O)(=O)c2ccc(C(F)(F)F)cc2)cc1)C1CCCCCC1 | – | – | – | 2580 | 431 | 34 | – |
| CC(C)(C)c1ccc(S(=O)(=O)Oc2ccc(NC(=O)C3CCCCCC3)cc2)cc1 | – | – | 3910 | 47000 | 1490 | – | – |
| CC(C)(C)c1ccc(S(=O)(=O)Oc2ccc(NC(=O)c3ccc4ccccc4c3)cc2)cc1 | 49 | – | – | – | 2190 | 38 | – |
| Cc1ccc(S(=O)(=O)Oc2ccc(NC(=O)c3ccc4ccccc4c3)cc2)cc1 | 23 | 24 | 7990 | – | – | – | – |
| O=C(Nc1ccc(OS(=O)(=O)c2ccc(C(F)(F)F)cc2)cc1)C1CCCCCCC1 | – | 29 | 679 | 214 | – | – | 6 |
